Measurements reported in ChEMBL document CHEMBL1126585, “Effect of N-methyl substitution of the peptide bonds in luteinizing hormone-releasing hormone agonists” (J Med Chem, 1993).
Square brackets hold non-standard residues; d marks the D form. Peptide text beside a SMILES is read from it. 1Nal = N[C@@H](Cc1cccc2ccccc12)C(=O)O; NMeF = CN[C@@H](Cc1ccccc1)C(=O)O; pGlu = O=C1CC[C@@H](C(=O)O)N1; NMeS = CN[C@@H](CO)C(=O)O

Assays:
Rattus norvegicus [1] = species: Rattus norvegicus; test: Intestinal stability against rat jejunum sac, activity is expressed as T1/2; format: functional
Method in brief: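 Rat jejunal sac in vitro; T1/2 taken as time, in min, for lumenal compound concentration to fall by 50%.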

[2] = Clearance in rat after iv dose (100 ug/kg); format: ADME, organism-based; conditions: in vivo, 0.1 mg/kg
Method in brief: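 Castrate male rats given 100 μg/kg iv bolus; blood sampled over 6 h with EDTA anticoagulant. Plasma levels by RIA with antibody recognizing C-terminal Leu-Arg-Pro-NHEt or Leu-Arg-Pro-GlyNH₂ (rabbit antisera C-402 with [125I-Tyr⁵]leuprolide tracer, or 5328W with [125I-Tyr⁵,DLys⁶]LHRH). AUC by trapezoidal rule; whole-body clearance = dose/AUC, mL/min per kg.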

chymotrypsin = test: Chymotrypsin degradation half-life was determined; format: ADME
Rattus norvegicus [3] = species: Rattus norvegicus; test: Tested in vitro for LH release from cultured rat pituitary cells, activity is expressed as pD2 value; format: functional, Pituitary gland cell
Method in brief: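 Cultured rat pituitary cells; LH release measured across agonist concentrations; pD2 = negative log of agonist concentration giving 50% of maximal LH release.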

Rattus norvegicus [4] = species: Rattus norvegicus; test: In vitro for LH release inhibition from cultured rat pituitary cells, activity is expressed as pA2 value; format: functional, cell-based; conditions: Pituitary gland cell, read-out: pA2 (converted)
Method in brief: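 Cultured rat pituitary cells releasing LH in response to agonist; pA2 = negative log of antagonist concentration requiring 2-fold more agonist for LH release.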

| SMILES | clearance [2] | half-life (chymotrypsin) | T1/2 (Rattus norvegicus [1]) | pD2 (Rattus norvegicus [3]) | Kb (Rattus norvegicus [4]) |
| --- | --- | --- | --- | --- | --- |
| CCNC(=O)[C@@H]1CCCN1C(=O)[C@H](CCCN=C(N)N)NC(=O)[C@H](CC(C)C)NC(=O)[C@@H](CC(C)C)NC(=O)[C@H](Cc1ccc(O)cc1)NC(=O)[C@H](CO)NC(=O)[C@H](Cc1cccc2ccccc12)NC(=O)[C@H](Cc1c[nH]cn1)NC(=O)[C@@H]1CCC(=O)N1 ([pGlu]H[1Nal]SY[dL]LRP-NHEt) | 28.4 mL/min/kg | > 15 min | 25 min |  |  |
| CC(C)C[C@H](NC(=O)[C@@H](Cc1ccc2ccccc2c1)NC(=O)[C@H](Cc1ccc(O)cc1)NC(=O)[C@H](CO)NC(=O)[C@H](Cc1c[nH]c2ccccc12)NC(=O)[C@H](Cc1cnc[nH]1)NC(=O)[C@@H]1CCC(=O)N1)C(=O)N[C@@H](CCCNC(=N)N)C(=O)N1CCC[C@H]1C(=O)NCC(N)=O [NAFARELIN] | 5.5 mL/min/kg | 0.5 min |  | 11.05 |  |
| CCNC(=O)[C@@H]1CCCN1C(=O)[C@H](CCCN=C(N)N)NC(=O)[C@H](CC(C)C)NC(=O)[C@@H](CC(C)C)NC(=O)[C@H](Cc1ccc(O)cc1)N(C)C(=O)[C@H](CO)NC(=O)[C@H](Cc1c[nH]c2ccccc12)NC(=O)[C@H](Cc1cnc[nH]1)NC(=O)[C@@H]1CCC(=O)N1 | 8.2 mL/min/kg | > 60 min |  |  |  |
| CCNC(=O)[C@@H]1CCCN1C(=O)[C@H](CCCN=C(N)N)NC(=O)[C@H](CC(C)C)NC(=O)[C@@H](CC(C)C)NC(=O)[C@H](Cc1ccc(O)cc1)NC(=O)[C@H](CO)NC(=O)[C@H](Cc1cccc2ccccc12)N(C)C(=O)[C@H](Cc1c[nH]cn1)NC(=O)[C@@H]1CCC(=O)N1 | 14.4 mL/min/kg | > 60 min | 44 min |  | 257 nM |
| CCNC(=O)[C@@H]1CCCN1C(=O)[C@H](CCCN=C(N)N)NC(=O)C(CC(C)C)NC(=O)C(CC(C)C)NC(=O)[C@H](Cc1ccc(O)cc1)NC(=O)[C@H](CO)NC(=O)[C@H](Cc1c[nH]c2ccccc12)NC(=O)[C@H](Cc1c[nH]cn1)N(C)C(=O)[C@@H]1CCC(=O)N1 (stereo in doubt) | 7.16 mL/min/kg | 7 min |  |  |  |
| CCNC(=O)[C@@H]1CCCN1C(=O)[C@H](CCCN=C(N)N)NC(=O)[C@H](CC(C)C)NC(=O)[C@@H](CC(C)C)N(C)C(=O)[C@H](Cc1ccc(O)cc1)NC(=O)[C@H](CO)NC(=O)[C@H](Cc1c[nH]c2ccccc12)NC(=O)[C@H](Cc1c[nH]cn1)NC(=O)[C@@H]1CCC(=O)N1 |  |  | 54 min | 9.61 |  |
| CC(C)C[C@H](NC(=O)[C@@H](Cc1ccc2ccccc2c1)NC(=O)[C@H](Cc1ccc(O)cc1)NC(=O)[C@H](CO)NC(=O)[C@H](Cc1c[nH]c2ccccc12)NC(=O)[C@H](Cc1ccccc1)N(C)C(=O)[C@@H]1CCC(=O)N1)C(=O)N[C@@H](CCCN=C(N)N)C(=O)N1CCC[C@H]1C(=O)NCC(N)=O |  |  |  |  | 1.58 nM |
| CCNC(=O)[C@@H]1CCCN1C(=O)[C@H](CCCN=C(N)N)NC(=O)[C@H](CC(C)C)NC(=O)[C@@H](Cc1c[nH]c2ccccc12)NC(=O)[C@H](Cc1ccc(O)cc1)NC(=O)[C@H](CO)NC(=O)[C@H](Cc1c[nH]c2ccccc12)NC(=O)[C@H](Cc1ccccc1)N(C)C(=O)[C@@H]1CCC(=O)N1 ([pGlu][NMeF]WSY[dW]LRP-NHEt) | 44.5 mL/min/kg | 3.7 min | 44.4 min |  |  |
| CCNC(=O)[C@@H]1CCCN1C(=O)[C@H](CCCN=C(N)N)NC(=O)[C@H](CC(C)C)NC(=O)[C@@H](CC(C)C)N(C)C(=O)[C@H](Cc1ccc(O)cc1)NC(=O)[C@H](CO)NC(=O)[C@H](Cc1c[nH]c2ccccc12)NC(=O)[C@H](Cc1cnc[nH]1)NC(=O)[C@@H]1CCC(=O)N1 | 21 mL/min/kg | 1 min |  |  |  |
| CCNC(=O)[C@@H]1CCCN1C(=O)[C@H](CCCN=C(N)N)N(C)C(=O)[C@H](CC(C)C)NC(=O)[C@@H](CC(C)C)NC(=O)[C@H](Cc1ccc(O)cc1)NC(=O)[C@H](CO)NC(=O)[C@H](Cc1c[nH]c2ccccc12)NC(=O)[C@H](Cc1c[nH]cn1)NC(=O)[C@@H]1CCC(=O)N1 |  | 1 min | 6.6 min | 7 |  |
| CCNC(=O)[C@@H]1CCCN1C(=O)[C@H](CCCN=C(N)N)NC(=O)C(CC(C)C)NC(=O)C(CC(C)C)NC(=O)[C@H](Cc1ccc(O)cc1)NC(=O)[C@H](CO)NC(=O)[C@H](Cc1c[nH]c2ccccc12)NC(=O)[C@H](Cc1ccccc1)N(C)C(=O)[C@@H]1CCC(=O)N1 (stereo in doubt) | 31 mL/min/kg | 6 min | 18 min |  | 29.5 nM |
| CC(C)C[C@H](NC(=O)[C@@H](CC(C)C)NC(=O)[C@H](Cc1ccc(O)cc1)NC(=O)[C@H](CO)NC(=O)[C@H](Cc1c[nH]c2ccccc12)NC(=O)[C@H](Cc1c[nH]cn1)NC(=O)[C@@H]1CCC(=O)N1)C(=O)N[C@@H](CCCN=C(N)N)C(=O)N1CCC[C@H]1C(=O)N(C)CC(N)=O | 9.77 mL/min/kg | 1 min | 8.4 min | 8.73 |  |

Second part, led by results:

| clearance [2] | half-life (chymotrypsin) | SMILES | T1/2 (Rattus norvegicus [1]) | pD2 (Rattus norvegicus [3]) | Kb (Rattus norvegicus [4]) |
| --- | --- | --- | --- | --- | --- |
| 9 mL/min/kg | 1 min | CCNC(=O)[C@@H]1CCCN1C(=O)[C@H](CCCNC(=N)N)NC(=O)[C@H](CC(C)C)NC(=O)[C@@H](CC(C)C)NC(=O)[C@H](Cc1ccc(O)cc1)NC(=O)[C@H](CO)NC(=O)[C@H](Cc1c[nH]c2ccccc12)NC(=O)[C@H](Cc1c[nH]cn1)NC(=O)[C@@H]1CCC(=O)N1 [LEUPROLIDE] | 4 min |  |  |
| 8.3 mL/min/kg | 1 min | CCNC(=O)[C@@H]1CCCN1C(=O)[C@H](CCCN=C(N)N)NC(=O)[C@H](CC(C)C)N(C)C(=O)[C@@H](CC(C)C)NC(=O)[C@H](Cc1ccc(O)cc1)NC(=O)[C@H](CO)NC(=O)[C@H](Cc1c[nH]c2ccccc12)NC(=O)[C@H](Cc1c[nH]cn1)NC(=O)[C@@H]1CCC(=O)N1 | 4.1 min | 10.45 |  |
| 16.9 mL/min/kg | > 60 min | CCNC(=O)[C@@H]1CCCN1C(=O)[C@H](CCCN=C(N)N)NC(=O)[C@H](CC(C)C)NC(=O)[C@@H](CC(C)C)NC(=O)[C@H](Cc1ccc(O)cc1)NC(=O)[C@H](CO)N(C)C(=O)[C@H](Cc1c[nH]c2ccccc12)NC(=O)[C@H](Cc1c[nH]cn1)NC(=O)[C@@H]1CCC(=O)N1 ([pGlu]HW[NMeS]Y[dL]LRP-NHEt) | > 90 min |  |  |
| 16.4 mL/min/kg |  | CCNC(=O)[C@@H]1CCCN1C(=O)[C@H](CCCN=C(N)N)NC(=O)[C@H](CC(C)C)NC(=O)[C@@H](Cc1c[nH]c2ccccc12)NC(=O)[C@H](Cc1ccc(O)cc1)NC(=O)[C@H](CO)NC(=O)[C@H](Cc1c[nH]c2ccccc12)NC(=O)[C@H](Cc1cnc[nH]1)N(C)C(=O)[C@@H]1CCC(=O)N1 |  |  | 5.5 nM |
| 3.4 mL/min/kg | > 60 min | CC(C)C[C@H](NC(=O)[C@@H](Cc1ccc2ccccc2c1)NC(=O)[C@H](Cc1ccc(O)cc1)N(C)C(=O)[C@H](CO)NC(=O)[C@H](Cc1c[nH]c2ccccc12)NC(=O)[C@H](Cc1c[nH]cn1)NC(=O)[C@@H]1CCC(=O)N1)C(=O)N[C@@H](CCCN=C(N)N)C(=O)N1CCC[C@H]1C(=O)NCC(N)=O | 33 min | 10.95 |  |
| 3.87 mL/min/kg |  | CC(C)C[C@H](NC(=O)[C@@H](Cc1ccc2ccccc2c1)NC(=O)[C@H](Cc1ccc(O)cc1)NC(=O)[C@H](CO)NC(=O)[C@H](Cc1c[nH]c2ccccc12)NC(=O)[C@H](Cc1c[nH]cn1)NC(=O)[C@@H]1CCC(=O)N1)C(=O)N(C)[C@@H](CCCN=C(N)N)C(=O)N1CCC[C@H]1C(=O)NCC(N)=O |  |  | 11.2 nM |
| 27.6 mL/min/kg | > 60 min | CC(C)C[C@H](NC(=O)[C@@H](Cc1ccc2ccccc2c1)NC(=O)[C@H](Cc1ccc(O)cc1)NC(=O)[C@H](CO)N(C)C(=O)[C@H](Cc1c[nH]c2ccccc12)NC(=O)[C@H](Cc1c[nH]cn1)NC(=O)[C@@H]1CCC(=O)N1)C(=O)N[C@@H](CCCN=C(N)N)C(=O)N1CCC[C@H]1C(=O)NCC(N)=O | 47 min | 11.3 |  |
| 28.8 mL/min/kg |  | CCNC(=O)[C@@H]1CCCN1C(=O)[C@H](CCCN=C(N)N)NC(=O)[C@H](CC(C)C)NC(=O)[C@@H](Cc1c[nH]c2ccccc12)NC(=O)[C@H](Cc1ccc(O)cc1)NC(=O)[C@H](CO)NC(=O)[C@H](Cc1c[nH]c2ccccc12)NC(=O)[C@H](Cc1ccccc1)NC(=O)[C@@H]1CCC(=O)N1 ([pGlu]FWSY[dW]LRP-NHEt) | 10.8 min |  |  |
